# Experimental data: ChEMBL document CHEMBL1124655, “Substituted 5-amino-4,5,6,7-tetrahydroindazoles as partial ergoline structures with dopaminergic activity” (J Med Chem, 1989)
# Activity calls are given as the source filed them. The rule behind the calls is not given here.
# Legend:
# Rattus norvegicus [1] = assay: Reduction of serum prolactin concentration in rats, 5 mg/Kg administered intraperitoneally; assay type: functional
# Outline: (§1)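 Prolactin in serum of nonreserpinized male rats (Clemens method) after 5 mg/kg ip. Values are mean ± SE for 6-10 rats; significance versus control at P<0.05.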
# D(2) dopamine receptor [2] = biological target: T1, D(2) dopamine receptor (Bos taurus, UniProt P20288); assay: (§2) Inhibitory activity against Dopamine receptor D2 in calf corpus striatum using [3H]spiperone as radioligand; assay type: tissue-based
# Outline: (§3)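 Displacement of [3H]spiperone binding in calf corpus striatum membranes; some values given as percent displacement at 1000 nM.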
# Rattus norvegicus [3] = assay: Effect on homovanillic acid concentration in whole rat brain when 10 mg/kg was administered intraperitoneally; assay type: functional; conditions: route intraperitoneal
# Outline: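 Rats dosed ip at 10 mg/kg. Whole brain was assayed for HVA, with dopamine and DOPAC measured alongside, by liquid chromatography with electrochemical detection. Levels are in nmol/g and expressed as % change from control. Values are mean ± standard error for five rats per group. Significance versus control was taken at P<0.05.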
# Rattus norvegicus [4] = assay: Effect on serum corticosterone level […] when 10 mg/Kg was administered intraperitoneally; assay type: functional
# Outline: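 Rats dosed 10 mg/kg ip. Serum corticosterone determined spectrofluorometrically (Solem and Brinck-Johnsen method), reported as µg/100 mL versus a vehicle group and as % change from control. Mean ± SE, five rats per group; significance P<0.05.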
# Rattus norvegicus [5] = assay: Inhibition of serum prolactin concentration in rats when 5 mg/kg was administered intraperitoneally; assay type: functional; conditions: ip, route intraperitoneal; outline: as §1
# Rattus norvegicus [6] = assay: Effect on dopamine concentration in whole rat brain when 10 mg/Kg was administered intraperitoneally; assay type: functional
# Outline: (§4)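 Rats dosed 10 mg/kg ip. Whole-brain dopamine, DOPAC and HVA measured by liquid chromatography with electrochemical detection, expressed as nmol/g and as % change from a control group. Mean ± SE, five rats per group; significance at P<0.05.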
# Rattus norvegicus [7] = assay: Effect on 3,4-Dihydroxyphenylacetic acid concentration in whole rat brain when 10 mg/Kg was administered intraperitoneally; assay type: functional; outline: as §4
# D(2) dopamine receptor [8] = biological target: T2, D(2) dopamine receptor (Rattus norvegicus, UniProt P61169); assay: Inhibitory activity against Dopamine receptor D2 in rat corpus striatum using [3H]Apomorphine as radioligand; assay type: tissue-based
# Outline: (§5)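 Displacement of [3H]apomorphine binding in rat corpus striatum membranes; some values given as percent displacement at 1000 nM.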
# Rattus norvegicus [9] = assay: Inhibition of serum prolactin concentration in rats when 5 mg/Kg was administered intraperitoneally; assay type: functional; outline: as §1
# Rattus norvegicus [10] = assay: Effect on serum corticosterone level in whole rat brain when 10 mg/kg was administered intraperitoneally; assay type: functional; conditions: route intraperitoneal
# Outline: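 Rats dosed ip at 10 mg/kg. Serum corticosterone was determined spectrofluorometrically and reported in µg/100 mL, as % change from vehicle. Values are mean ± standard error for five rats per group. Significance versus control was taken at P<0.05.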
# D(2) dopamine receptor [11] = biological target: T1, D(2) dopamine receptor; assay: Inhibitory activity against dopamine receptor D2 in calf corpus striatum using [3H]spiperone as radioligand; assay type: tissue-based; outline: as §3
# Rattus norvegicus [12] = assay: (§6) Effect on homovanillic acid concentration in whole rat brain when 10 mg/Kg was administered intraperitoneally
# Rattus norvegicus [13] = assay: as §6; assay type: functional; outline: as §4
# D(2) dopamine receptor [14] = biological target: T2, D(2) dopamine receptor; assay: (§7) Inhibitory activity against dopamine receptor D2 in rat corpus striatum using [3H]apomorphine as radioligand; assay type: tissue-based; outline: as §5
# [15] = biological target: D(2) dopamine receptor (Rattus norvegicus) (UniProt P61169); assay: Inhibitory activity against Dopamine receptor D2 in rat corpus striatum using [3H]apomorphine as radioligand; assay type: tissue-based; outline: as §5
# [16] = biological target: D(2) dopamine receptor (Bos taurus) (UniProt P20288); assay: as §2; assay type: tissue-based; outline: as §3
# [17] = biological target: D(2) dopamine receptor (Rattus norvegicus) (UniProt P61169); assay: as §7; assay type: tissue-based; outline: as §5
# [18] = biological target: D(2) dopamine receptor (Bos taurus) (UniProt P20288); assay: Inhibitory activity against dopamine receptor D2 in calf corpus striatum using [3H]-Spiperone as radioligand; assay type: tissue-based; outline: as §3
# Rattus norvegicus [19] = assay: Inhibition of serum prolactin concentration in rats when 5 mg/Kg was administered intraperitoneally; NS means not significant; assay type: functional, organism-based; outline: as §1
# Rattus norvegicus [20] = organism: Rattus norvegicus; assay: Dopa accumulation in GBL-treated rats in the absence of the compound; assay type: functional
# Outline: (§8)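 Male rats given compound ip; γ-butyrolactone 500 mg/kg ip 10 min later, then decarboxylase inhibitor NSD 1015 100 mg/kg ip 5 min after GBL and 40 min before sacrifice. Striatal dopa accumulation measured by LC with electrochemical detection; Roth autoreceptor paradigm. Values are mean ± SE, five rats per group; one control group received no GBL.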
# Rattus norvegicus [21] = assay: Dopa accumulation in GBL-treated rats after the administration at a dose of 0.3 mg/Kg; assay type: functional; outline: as §8
# Rattus norvegicus [22] = assay: Dopa accumulation in GBL-treated rats after the administration at a dose of 3 mg/Kg; assay type: functional; outline: as §8
# Rattus norvegicus [23] = assay: Dopa accumulation in GBL-treated rats after the administration at a dose of 10 mg/Kg; assay type: functional; outline: as §8
# Rattus norvegicus [24] = assay: Effect on dopamine concentration in whole rat brain when 10 mg/Kg 10 mg/kg was administered intraperitoneally; assay type: functional; conditions: route intraperitoneal; outline: as §4
# Rattus norvegicus [25] = assay: Dopa accumulation in GBL-treated rats after the administration at a dose of 1.0 mg/Kg; assay type: functional; outline: as §8
# T1 sequence (P20288 whole entry): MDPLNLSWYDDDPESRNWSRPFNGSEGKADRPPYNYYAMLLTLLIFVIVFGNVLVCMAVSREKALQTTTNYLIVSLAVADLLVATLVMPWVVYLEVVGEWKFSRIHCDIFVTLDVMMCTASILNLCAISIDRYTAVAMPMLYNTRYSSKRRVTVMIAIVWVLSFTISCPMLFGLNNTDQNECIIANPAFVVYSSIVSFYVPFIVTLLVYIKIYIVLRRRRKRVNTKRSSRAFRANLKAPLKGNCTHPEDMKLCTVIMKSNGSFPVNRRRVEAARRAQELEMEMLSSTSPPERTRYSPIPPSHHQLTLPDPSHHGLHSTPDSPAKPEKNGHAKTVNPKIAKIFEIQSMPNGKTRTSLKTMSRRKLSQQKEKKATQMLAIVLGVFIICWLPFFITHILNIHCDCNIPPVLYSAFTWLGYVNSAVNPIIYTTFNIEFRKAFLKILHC
# Chain of D(2) dopamine receptor (Bos taurus) (P20288 whole entry): as above
# T2 sequence (P61169 whole entry): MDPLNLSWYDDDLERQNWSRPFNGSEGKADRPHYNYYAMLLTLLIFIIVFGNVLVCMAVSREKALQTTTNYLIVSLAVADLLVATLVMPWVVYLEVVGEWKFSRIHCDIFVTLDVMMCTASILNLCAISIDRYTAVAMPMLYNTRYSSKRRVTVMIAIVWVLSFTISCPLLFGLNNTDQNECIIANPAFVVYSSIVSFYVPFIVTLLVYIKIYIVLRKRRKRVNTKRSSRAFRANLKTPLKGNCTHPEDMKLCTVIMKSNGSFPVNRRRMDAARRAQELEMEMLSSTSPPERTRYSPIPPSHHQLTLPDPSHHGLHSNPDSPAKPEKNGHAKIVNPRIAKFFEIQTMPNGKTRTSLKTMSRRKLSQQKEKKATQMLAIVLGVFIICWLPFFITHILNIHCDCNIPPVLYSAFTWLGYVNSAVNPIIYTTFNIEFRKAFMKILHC
# Chain of D(2) dopamine receptor (Rattus norvegicus) (P61169 whole entry): as above
IC50 (D(2) dopamine receptor [11]),IC50 (D(2) dopamine receptor [14]),Compound,Turnover (Rattus norvegicus [1]),Turnover (Rattus norvegicus [4]),Turnover (Rattus norvegicus [6]),Turnover (Rattus norvegicus [7]),Inhibition (Rattus norvegicus [9]),Turnover (Rattus norvegicus [13]),other results
–,–,CCCN(C)C1CCc2n[nH]cc2C1 (centres undefined),2 ng/mL,41 µg/100 mL,5.16 nmol/g,0.43 nmol/g,–,–,IC50 (D(2) dopamine receptor [2]): 8330 nM; Turnover (Rattus norvegicus [3]): 0.22 nmol/g; inhibition in vivo at 5 mg/kg (Rattus norvegicus [5]): 82%; IC50 (D(2) dopamine receptor [8]): 1230 nM
–,–,CCCN1C[C@H](CSC)C[C@@H]2c3cccc4[nH]cc(c34)C[C@H]21 [PERGOLIDE],2 ng/mL,–,6.42 nmol/g,0.53 nmol/g,88%,–,Turnover (Rattus norvegicus [3]): 0.32 nmol/g; Turnover (Rattus norvegicus [10]): 54 µg/100 mL
> 1000 nM,–,CCCNC1CCc2nc(N)sc2C1 (centres undefined),3.7 ng/mL,54 µg/100 mL,5.08 nmol/g,0.35 nmol/g,78%,–,Turnover (Rattus norvegicus [12]): 0.15 nmol/g
1410 nM,160 nM,CCCN(CCc1cccs1)C1CCc2n[nH]cc2C1 (centres undefined),2.8 ng/mL,17.3 µg/100 mL,4.78 nmol/g,0.43 nmol/g,73%,0.24 nmol/g,–
–,–,CCCN[C@@H]1Cc2c[nH]nc2C[C@H]1CCC,5.1 ng/mL,–,–,–,–,–,Displacement [15]: 41%; Displacement [16]: 9%
–,–,CCCN[C@@H]1Cc2c[nH]nc2C[C@H]1CCCO,4.4 ng/mL,–,–,–,46%,–,Displacement [17]: 45%; Displacement [18]: 10%
11600 nM,610 nM,CCNC1CCc2n[nH]cc2C1 (centres undefined),1.6 ng/mL,16.6 µg/100 mL,6.39 nmol/g,0.55 nmol/g,91%,0.4 nmol/g,–
–,–,CCCCN(CCC)C1CCc2n[nH]cc2C1 (centres undefined),1.9 ng/mL,38.6 ng/mL,4.94 nmol/g,0.39 nmol/g,–,–,IC50 (D(2) dopamine receptor [2]): 10000 nM; inhibition in vivo at 5 mg/kg (Rattus norvegicus [5]): 83%; IC50 (D(2) dopamine receptor [8]): 330 nM
> 10000 nM,2030 nM,CSCCCNC1CCc2n[nH]cc2C1 (centres undefined),9.9 ng/mL,3.8 µg/100 mL,3.91 nmol/g,0.49 nmol/g,–,0.27 nmol/g,inhibition (Rattus norvegicus [19]): inactive
3990 nM,310 nM,CCCN(CCCSC)C1CCc2n[nH]cc2C1 (centres undefined),1.1 ng/mL,48 µg/100 mL,4.92 nmol/g,0.28 nmol/g,90%,0.16 nmol/g,–
–,–,CCCCNC1CCc2n[nH]cc2C1 (centres undefined),13.4 ng/mL,5.8 µg/100 mL,3.9 nmol/g,0.53 nmol/g,–,0.36 nmol/g,inhibition (Rattus norvegicus [19]): inactive
1060 nM,140 nM,CCCN(CCc1ccccc1)C1CCc2n[nH]cc2C1 (centres undefined),1.4 ng/mL,17.5 µg/100 mL,4.41 nmol/g,0.4 nmol/g,87%,0.23 nmol/g,–
> 10000 nM,–,c1ccc(CCNC2CCc3n[nH]cc3C2)cc1 (centres undefined),6 ng/mL,7.7 µg/100 mL,3.65 nmol/g,0.51 nmol/g,–,0.34 nmol/g,inhibition (Rattus norvegicus [19]): inactive
–,–,CCCN[C@@H]1Cc2c[nH]nc2C[C@H]1CCCSC,7.8 ng/mL,–,–,–,–,–,inhibition (Rattus norvegicus [19]): inactive; Displacement [17]: 45%; Displacement [18]: 10%
–,–,CCCN[C@@H]1Cc2c[nH]nc2C[C@H]1CCCOC,4.6 ng/mL,–,–,–,44%,–,Displacement [17]: 50%; Displacement [18]: 12%
15200 nM,65 nM,CCCNC1CCc2n[nH]cc2C1 (centres undefined),2.4 ng/mL,31.7 µg/100 mL,–,0.51 nmol/g,78%,0.51 nmol/g,Accumulation (Rattus norvegicus [20]): 24.8 nM/g; Accumulation (Rattus norvegicus [21]): 25.2 nM/g; Accumulation (Rattus norvegicus [22]): 16.9 nM/g; Accumulation (Rattus norvegicus [23]): 12.1 nM/g; Turnover (Rattus norvegicus [24]): 4.86 nmol/g; Accumulation (Rattus norvegicus [25]): 23.1 nM/g
> 10000 nM,9160 nM,c1csc(CCNC2CCc3n[nH]cc3C2)c1 (centres undefined),7.9 ng/mL,5.5 µg/100 mL,3.47 nmol/g,0.49 nmol/g,–,0.38 nmol/g,inhibition (Rattus norvegicus [19]): inactive
> 10000 nM,> 10000 nM,CCCCNC1CCc2[nH]ncc2C1 (centres undefined),–,–,–,–,–,–,–
